Experiments:
[1] = system: AITC-induced licking/biting; settings: cited from earlier work
[2] = system: CCI, SNL, CFA; settings: cited from earlier work
[3] = Plasma protein binding by ultracentrifugation; type: in vitro ADME; settings: male, rat
How it was run: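 Test compound at 5 µg/mL was incubated in male rat plasma for 15 min at 37 °C, then ultracentrifuged at 16,128 × g for 3 h at 37 °C. Samples were precipitated with acetonitrile containing internal standard, dried under nitrogen, reconstituted in methanol/water 50:50 and quantified by LC-MS/MS against calibration standards. The unbound fraction was taken as measured/nominal concentration.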

[4] = molecular target: T1, rTRPV3 (Rattus norvegicus, UniProt Q4QYD9); test: TRP channel selectivity, luminescence calcium assay in CHO cells; type: cell-based
T1 sequence (Q4QYD9 1-791): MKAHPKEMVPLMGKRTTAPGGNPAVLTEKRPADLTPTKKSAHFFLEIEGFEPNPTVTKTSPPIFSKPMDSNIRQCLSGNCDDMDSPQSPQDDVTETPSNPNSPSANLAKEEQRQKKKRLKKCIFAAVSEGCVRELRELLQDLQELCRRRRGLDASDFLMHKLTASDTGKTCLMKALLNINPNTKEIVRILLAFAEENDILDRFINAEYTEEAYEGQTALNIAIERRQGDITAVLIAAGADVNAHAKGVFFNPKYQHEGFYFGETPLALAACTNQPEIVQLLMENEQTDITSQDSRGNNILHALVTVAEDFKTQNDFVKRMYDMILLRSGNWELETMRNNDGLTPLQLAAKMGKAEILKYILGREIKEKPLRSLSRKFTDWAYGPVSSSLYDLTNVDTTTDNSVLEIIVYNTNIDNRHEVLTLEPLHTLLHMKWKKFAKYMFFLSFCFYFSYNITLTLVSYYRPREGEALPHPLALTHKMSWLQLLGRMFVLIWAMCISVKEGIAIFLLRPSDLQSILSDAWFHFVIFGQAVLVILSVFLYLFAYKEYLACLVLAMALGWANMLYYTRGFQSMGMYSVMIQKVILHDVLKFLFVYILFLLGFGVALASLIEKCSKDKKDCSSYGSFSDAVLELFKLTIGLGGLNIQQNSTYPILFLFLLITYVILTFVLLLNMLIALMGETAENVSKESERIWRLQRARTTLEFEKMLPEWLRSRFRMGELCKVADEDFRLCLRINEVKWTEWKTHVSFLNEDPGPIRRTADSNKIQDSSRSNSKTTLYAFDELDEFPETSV
How it was run: (§1)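 Tetracycline-inducible stable CHO lines co-expressing aequorin were induced with 0.5 µg/ml tetracycline 24 h before the assay. Cells were loaded for 2 h in pH 7.2 F12 with 30 mM HEPES and 15 µM coelenterazine. Test compound was added 2.5 min before agonist: 200 µM 2-APB for TRPV3, or 1 µM icilin or 12 °C cold buffer for TRPM8. Luminescence was read by CCD luminometer, and IC50 was fitted.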

[5] = molecular target: rTRPA1 (Rattus norvegicus, UniProt Q6RI86); test: rTRPA1 agonism assay; type: cell-based
[6] = molecular target: T2, TRPA1 (Rattus norvegicus, UniProt Q6RI86); test: AITC-induced licking/flinching model; type: in vivo; settings: po, read-out: Rat AITC PD model IC90
How it was run: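 Rats dosed p.o. at 0.3, 1, 3 or 10 mg/kg, or vehicle (1% Tween80/2% HPMC/97% water/methanesulfonic acid, pH 2.2), 60 min before intraplantar AITC (30 µl, in 0.5% Tween 80/PBS). A blinded observer counted flinches and guard/licks >3 s for 1 min post-injection. Plasma levels were measured by LC-MS/MS. IC90 came from sigmoidal fit of individual response versus plasma concentration.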

[7] = molecular target: rat TRPA1 (Rattus norvegicus, UniProt Q6RI86); test: Agonist-induced TRPA1 activation in stably expressing CHO cells; type: cell-based; settings: for IC50: stably expressing CHO cells
[8] = system: SNL-induced tactile allodynia; test: SNL-induced tactile allodynia; type: in vivo; settings: rat; 1 h and 2 h
How it was run: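 Two weeks after spinal nerve ligation, rats on a metal mesh floor were tested with nine von Frey filaments at near-equal log intervals. Filaments were applied to the mid-plantar glabrous area of the injured paw, and the 50% withdrawal threshold was found by the up-down method. After a baseline reading, rats received oral vehicle, test compound (100 or 300 mg/kg) or gabapentin 200 mg/kg and were retested at 1 and 2 h. Thresholds were log-transformed before statistics.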

[9] = Unbound plasma exposure in pharmacodynamic and pain models; type: in vivo, rat
How it was run: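 Rats in the pain models were dosed orally with test compound in 1% Tween80/2% HPMC/97% water/methanesulfonic acid pH 2.2. Plasma drug levels were measured by LC-MS/MS after protein precipitation, using a structurally similar internal standard and calibration standards serially diluted into blank plasma from a 1 mg/mL DMSO stock.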

[10] = system: CFA-induced hypersensitivity; test: CFA-induced decreased rearing in an open field assay; type: in vivo; settings: rat; for rearing time: 23 h after CFA, 60 min, CFA vehicle 204 ± 25 s; for effect on CFA-induced reduction in rearing: naproxen sodium 3 mg/kg, AMG0902 up to 100 mg/kg
[11] = molecular target: hTRPV1 (Homo sapiens, UniProt Q8NER1); test: TRP channel selectivity, calcium assay; type: cell-based
[12] = system: 40 targets including GPCRs, ion channels, and kinases; test: CEREP selectivity profiling; type: binding
[13] = system: open field activity in rats; test: Open field activity; type: in vivo; settings: rat open field, 60 min; for effect on total distance traveled vs vehicle: AMG0902 30-300 mg/kg, gabapentin 200 mg/kg p.o.
How it was run: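 Male Sprague-Dawley rats (220–300 g) were kept on a reversed light cycle for ≥1 week and acclimated 1 h. Test compound (30, 100 or 300 mg/kg), vehicle or gabapentin 200 mg/kg p.o. (same vehicle) was given 1 h before the rat was placed in a 41×41×38 cm box with 32 photocells. Beam breaks, distance, time and stereotypic movements were logged per minute over 60 min.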

[14] = Pharmacokinetics in plasma and brain; type: in vivo; settings: Sprague-Dawley, rat
[15] = molecular target: human TRPA1 (Homo sapiens, UniProt O75762); test: TRPA1 activation by AITC, antagonist assay; type: cell-based; settings: read-out: human TRPA1 activation by AITC IC90
[16] = molecular target: hTRPV4 (Homo sapiens, UniProt Q9HBA0); test: TRP channel selectivity, luminescence calcium assay in CHO cells; type: cell-based
How it was run: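 A tetracycline-inducible CHO line expressing human TRPV4 plus aequorin was induced with 0.5 µg/ml tetracycline 24 h before the assay. Cells were loaded for 2 h in pH 7.2 F12 containing 30 mM HEPES, 1 mM CaCl2, 0.3% BSA and 15 µM coelenterazine. Test compound was added 2.5 min before 1 µM 4α-PDD. Luminescence was read on a CCD-camera luminometer, and IC50 was calculated.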

[17] = molecular target: rTRPM8 (Rattus norvegicus, UniProt Q8R455); test: TRP channel selectivity, luminescence calcium assay in CHO cells; type: cell-based
How it was run: as §1

[18] = molecular target: rat TRPV1 (Rattus norvegicus, UniProt O35433); test: TRP channel selectivity, luminescence calcium assay in CHO cells; type: cell-based
How it was run: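 A CHO line constitutively expressing rat TRPV1 plus aequorin was used without tetracycline induction. Cells were loaded for 2 h with 15 µM coelenterazine in pH 7.2 F12 containing 30 mM HEPES. Test compound was added 2.5 min before 0.5 µM capsaicin. Luminescence was recorded by a CCD-camera luminometer, and IC50 was derived by curve fitting.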

[19] = molecular target: mouse TRPA1 (Mus musculus, UniProt Q8BLA8); test: TRPA1 activation by AITC, antagonist assay; type: cell-based
[20] = molecular target: T2, TRPA1; settings: 1, 3, 10, and 30 mg/kg; cited from earlier work
[21] = system: C-fibers; settings: cited from earlier work

Sequence of rat TRPA1 (Q6RI86 whole entry): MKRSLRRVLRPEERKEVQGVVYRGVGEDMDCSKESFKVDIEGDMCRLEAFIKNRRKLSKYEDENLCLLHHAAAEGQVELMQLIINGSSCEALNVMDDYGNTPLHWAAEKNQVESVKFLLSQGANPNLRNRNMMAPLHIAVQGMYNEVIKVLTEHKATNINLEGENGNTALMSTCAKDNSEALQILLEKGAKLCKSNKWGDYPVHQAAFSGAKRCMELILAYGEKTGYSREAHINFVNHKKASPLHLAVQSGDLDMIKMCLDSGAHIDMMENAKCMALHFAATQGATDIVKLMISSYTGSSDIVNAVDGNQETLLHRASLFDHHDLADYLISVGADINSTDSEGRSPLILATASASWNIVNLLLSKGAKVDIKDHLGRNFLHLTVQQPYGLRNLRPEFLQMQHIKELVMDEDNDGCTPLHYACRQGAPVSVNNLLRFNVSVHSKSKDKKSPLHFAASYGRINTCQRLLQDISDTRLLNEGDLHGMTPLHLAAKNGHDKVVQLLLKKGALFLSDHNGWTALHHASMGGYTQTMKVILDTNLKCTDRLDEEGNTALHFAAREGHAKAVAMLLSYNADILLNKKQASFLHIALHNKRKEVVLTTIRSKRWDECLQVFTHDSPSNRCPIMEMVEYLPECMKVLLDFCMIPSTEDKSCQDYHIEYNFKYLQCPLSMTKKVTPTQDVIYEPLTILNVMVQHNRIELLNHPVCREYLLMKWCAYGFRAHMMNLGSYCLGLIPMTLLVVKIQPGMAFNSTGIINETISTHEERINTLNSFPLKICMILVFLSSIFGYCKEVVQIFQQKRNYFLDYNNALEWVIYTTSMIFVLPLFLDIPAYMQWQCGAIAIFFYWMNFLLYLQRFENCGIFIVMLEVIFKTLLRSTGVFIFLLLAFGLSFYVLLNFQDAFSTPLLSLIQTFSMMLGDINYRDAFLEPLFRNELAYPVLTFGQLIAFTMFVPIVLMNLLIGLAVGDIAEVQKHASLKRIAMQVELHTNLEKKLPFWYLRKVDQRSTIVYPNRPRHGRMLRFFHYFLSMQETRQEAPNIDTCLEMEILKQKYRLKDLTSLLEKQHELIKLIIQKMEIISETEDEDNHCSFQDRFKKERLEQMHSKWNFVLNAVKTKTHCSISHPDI
T2 sequence (Q6RI86 whole entry): as above
Sequence of rat TRPV1 (O35433 whole entry): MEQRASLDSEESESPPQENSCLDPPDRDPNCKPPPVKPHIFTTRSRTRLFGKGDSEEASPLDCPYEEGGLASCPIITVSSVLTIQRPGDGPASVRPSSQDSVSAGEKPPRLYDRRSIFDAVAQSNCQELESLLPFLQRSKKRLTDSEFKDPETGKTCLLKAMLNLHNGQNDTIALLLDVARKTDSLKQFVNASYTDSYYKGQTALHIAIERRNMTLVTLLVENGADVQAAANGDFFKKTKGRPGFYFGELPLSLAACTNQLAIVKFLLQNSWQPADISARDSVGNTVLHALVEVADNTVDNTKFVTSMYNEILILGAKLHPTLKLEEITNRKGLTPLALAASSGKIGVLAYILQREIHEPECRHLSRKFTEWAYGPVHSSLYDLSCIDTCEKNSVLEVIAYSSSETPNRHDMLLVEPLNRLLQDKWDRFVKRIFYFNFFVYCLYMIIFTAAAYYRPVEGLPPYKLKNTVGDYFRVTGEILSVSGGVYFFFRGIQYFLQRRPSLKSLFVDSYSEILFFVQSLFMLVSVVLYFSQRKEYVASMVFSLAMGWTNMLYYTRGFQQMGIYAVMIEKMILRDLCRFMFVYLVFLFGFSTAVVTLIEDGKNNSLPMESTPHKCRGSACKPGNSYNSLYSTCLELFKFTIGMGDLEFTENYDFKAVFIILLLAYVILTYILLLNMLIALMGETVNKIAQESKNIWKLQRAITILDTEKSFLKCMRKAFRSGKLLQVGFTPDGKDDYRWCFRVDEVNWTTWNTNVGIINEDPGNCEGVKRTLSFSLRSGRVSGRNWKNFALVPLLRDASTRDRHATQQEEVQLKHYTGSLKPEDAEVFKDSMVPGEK
Sequence of mouse TRPA1 (Q8BLA8 whole entry): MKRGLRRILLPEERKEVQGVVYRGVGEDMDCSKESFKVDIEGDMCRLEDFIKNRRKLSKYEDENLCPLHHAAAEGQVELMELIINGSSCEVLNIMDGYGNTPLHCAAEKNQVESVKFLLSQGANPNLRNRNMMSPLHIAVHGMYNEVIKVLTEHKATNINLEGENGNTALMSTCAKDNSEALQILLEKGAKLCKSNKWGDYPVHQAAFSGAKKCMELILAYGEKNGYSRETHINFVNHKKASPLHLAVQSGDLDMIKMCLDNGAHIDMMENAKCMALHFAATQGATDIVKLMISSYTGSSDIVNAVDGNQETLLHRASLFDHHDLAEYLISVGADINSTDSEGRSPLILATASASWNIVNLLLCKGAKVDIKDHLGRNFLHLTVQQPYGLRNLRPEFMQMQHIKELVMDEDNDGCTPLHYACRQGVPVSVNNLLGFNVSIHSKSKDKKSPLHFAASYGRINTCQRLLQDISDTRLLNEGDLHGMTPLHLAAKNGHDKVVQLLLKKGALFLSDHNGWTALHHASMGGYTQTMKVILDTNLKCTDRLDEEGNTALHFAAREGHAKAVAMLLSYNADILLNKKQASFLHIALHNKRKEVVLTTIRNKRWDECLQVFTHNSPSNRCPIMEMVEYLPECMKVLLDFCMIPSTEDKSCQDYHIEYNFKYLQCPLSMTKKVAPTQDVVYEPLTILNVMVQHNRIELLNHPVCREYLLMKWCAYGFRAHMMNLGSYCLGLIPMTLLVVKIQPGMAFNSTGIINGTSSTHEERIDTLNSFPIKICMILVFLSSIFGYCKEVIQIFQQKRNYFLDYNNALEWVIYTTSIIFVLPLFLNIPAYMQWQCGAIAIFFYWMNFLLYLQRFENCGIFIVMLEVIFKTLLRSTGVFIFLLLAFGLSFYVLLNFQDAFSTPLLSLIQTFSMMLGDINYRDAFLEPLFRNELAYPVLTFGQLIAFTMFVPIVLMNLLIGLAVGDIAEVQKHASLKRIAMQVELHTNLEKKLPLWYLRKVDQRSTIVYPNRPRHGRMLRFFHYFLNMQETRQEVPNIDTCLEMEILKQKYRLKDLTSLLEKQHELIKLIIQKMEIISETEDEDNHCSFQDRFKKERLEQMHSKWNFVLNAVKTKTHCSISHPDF
Sequence of human TRPA1 (O75762 whole entry): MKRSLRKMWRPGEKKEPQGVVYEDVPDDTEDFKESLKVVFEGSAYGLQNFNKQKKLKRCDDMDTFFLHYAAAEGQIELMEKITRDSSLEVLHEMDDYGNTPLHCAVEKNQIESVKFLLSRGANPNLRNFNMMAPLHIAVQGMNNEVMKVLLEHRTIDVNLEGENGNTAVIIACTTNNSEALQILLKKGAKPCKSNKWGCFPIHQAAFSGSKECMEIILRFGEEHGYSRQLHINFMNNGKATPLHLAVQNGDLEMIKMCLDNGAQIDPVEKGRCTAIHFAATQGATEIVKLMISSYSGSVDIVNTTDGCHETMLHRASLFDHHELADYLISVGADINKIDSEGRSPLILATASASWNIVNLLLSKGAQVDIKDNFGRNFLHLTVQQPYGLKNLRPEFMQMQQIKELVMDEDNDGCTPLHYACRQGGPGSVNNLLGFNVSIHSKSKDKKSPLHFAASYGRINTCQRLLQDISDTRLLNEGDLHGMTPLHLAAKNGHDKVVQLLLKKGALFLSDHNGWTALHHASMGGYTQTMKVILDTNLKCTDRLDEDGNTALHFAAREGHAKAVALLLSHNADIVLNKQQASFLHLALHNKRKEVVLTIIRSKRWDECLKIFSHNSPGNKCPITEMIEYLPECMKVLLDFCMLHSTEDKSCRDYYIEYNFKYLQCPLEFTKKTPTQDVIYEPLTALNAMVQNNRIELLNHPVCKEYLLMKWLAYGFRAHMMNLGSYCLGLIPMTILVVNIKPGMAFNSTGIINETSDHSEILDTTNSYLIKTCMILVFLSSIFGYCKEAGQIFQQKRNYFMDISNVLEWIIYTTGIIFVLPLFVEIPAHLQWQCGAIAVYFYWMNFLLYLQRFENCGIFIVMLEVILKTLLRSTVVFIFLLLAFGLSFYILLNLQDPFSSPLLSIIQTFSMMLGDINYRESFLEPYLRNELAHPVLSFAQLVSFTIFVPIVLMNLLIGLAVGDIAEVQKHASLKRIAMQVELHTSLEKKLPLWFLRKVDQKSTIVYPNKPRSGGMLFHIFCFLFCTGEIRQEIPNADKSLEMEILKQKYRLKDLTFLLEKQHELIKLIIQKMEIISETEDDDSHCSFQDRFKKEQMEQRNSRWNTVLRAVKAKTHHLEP
Sequence of hTRPV1 (Q8NER1 whole entry): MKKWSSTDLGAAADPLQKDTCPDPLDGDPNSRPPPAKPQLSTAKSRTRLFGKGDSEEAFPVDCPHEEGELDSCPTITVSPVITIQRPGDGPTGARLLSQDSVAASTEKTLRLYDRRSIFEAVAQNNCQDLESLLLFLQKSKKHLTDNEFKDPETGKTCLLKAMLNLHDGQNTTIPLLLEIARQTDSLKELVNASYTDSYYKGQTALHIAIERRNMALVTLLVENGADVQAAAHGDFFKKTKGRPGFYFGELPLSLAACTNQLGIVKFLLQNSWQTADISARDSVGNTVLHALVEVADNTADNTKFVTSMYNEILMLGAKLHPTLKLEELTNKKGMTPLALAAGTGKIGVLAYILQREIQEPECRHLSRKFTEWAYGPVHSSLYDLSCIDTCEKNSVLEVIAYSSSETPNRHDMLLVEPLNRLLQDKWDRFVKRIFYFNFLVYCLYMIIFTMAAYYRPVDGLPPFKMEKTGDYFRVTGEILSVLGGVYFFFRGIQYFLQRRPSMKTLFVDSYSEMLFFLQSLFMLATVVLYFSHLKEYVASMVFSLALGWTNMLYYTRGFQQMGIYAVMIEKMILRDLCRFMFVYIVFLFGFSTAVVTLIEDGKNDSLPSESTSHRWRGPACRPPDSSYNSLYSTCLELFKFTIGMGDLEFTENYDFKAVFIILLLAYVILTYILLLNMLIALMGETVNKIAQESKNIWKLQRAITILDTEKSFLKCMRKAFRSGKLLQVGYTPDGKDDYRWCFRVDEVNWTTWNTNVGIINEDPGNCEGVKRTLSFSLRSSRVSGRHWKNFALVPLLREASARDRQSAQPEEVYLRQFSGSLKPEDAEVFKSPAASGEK

For CCC(=N\O)/C(C)=C/c1ccc(F)cc1 [A-967079], the “effect on AITC-induced licking/biting in vivo” value [1] is given as “efficiently blocks”, the Efficacy ([2]; CCI, SNL, CFA, MH, 62 mg/kg, p.o., ref Chen et al.[42]) is given as “ineffective” and the “effect on von Frey-evoked tactile allodynia” value ([2]; CFA or SNL models) is given as “no effect”.

Cn1cnc2ncn(Cc3nc(CCc4ccc(Cl)cc4)no3)c(=O)c21 [AMG0902, 1-((3-(4-Chlorophenethyl)-1,2,4-oxadiazol-5-yl)methyl)-7-methyl-1H-purin-6(7H)-one] gave a fraction unbound at 15 min, 5 µg/mL [3] of 0.29, an IC50 [4] of over 10000 nM and an IC50 [5] of over 25000 nM. It also gave an IC90 [6] of 1700 nM, an IC90 ([7]; CHO, read-out: IC90 against rat TRPA1) of 300 nM and an IC50 ([7]; rTRPA1 (4-ONE) IC50, 35 µM 4-ONE) of 585 ± 110 nM. The IC50 ([7]; rTRPA1 (AITC) IC50, 80 µM AITC) was 68 ± 38 nM, the IC50 ([7]; rTRPA1 (Methylglyoxal) IC50, 2.74 mM methylglyoxal) was 151 ± 5 nM and the IC50 ([7]; rTRPA1 (Osmol) IC50, 100 mOsmol hypo-osmolarity) was 9.7 ± 2 nM. For the same compound, the “effect on SNL-induced mechanical allodynia” value [8] was “no significant effect”, the “mean unbound plasma concentration” value ([9]; CFA Randall Selitto model, 300 mg/kg p.o.) was 35 ± 11 µM and the “mean unbound plasma concentration” value ([9]; CFA rearing model, 100 mg/kg p.o.) was 6.1 ± 2.4 µM. For the same compound, the “mean unbound plasma concentration” value ([9]; SNL model, 300 mg/kg p.o.) was 8.4 µM, the “mean Cu concentration (unbound plasma)” value ([9]; open field assay, 300 mg/kg p.o.) was 12.6 ± 5.4 µM and the rearing time ([10]; AMG0902 100 mg/kg p.o.) was 264 ± 52 s. The “effect on CFA-induced reduction in rearing” value [10] was “no significant reduction”, the IC50 [11] was over 10000 nM and the “inhibition of specific ligand binding to each target” value ([12]; 40 targets profiled at CEREP) was under 33%. For the same compound, the IC50 ([12]; read-out: in vitro potency at 40 targets profiled at CEREP) was over 10000 nM, the rearing time ([13]; 300 mg/kg p.o., 1 h before) was 308 ± 67 s and the total distance traveled ([13]; 300 mg/kg p.o., 1 h before) was 7437 ± 900 cm. The “effect on total distance traveled vs vehicle” value [13] was “no significant effect”, the Kp ([14]; brain) was 0.2 and the clearance ([14]; male, plasma, iv, 2 mg/kg) was 41.7 mL/min/kg. It also gave an IC90 [15] of 186 ± 18 nM, an IC50 [16] of over 10000 nM and an IC50 [17] of over 10000 nM. For the same compound, the IC50 [18] was over 10000 nM, the IC50 [19] was 113 ± 77 nM and the “effect on AITC-induced licking/flinching” value [20] was “dose-dependent prevention”.

In the case of CC(C)c1ccc(NC(=O)Cn2cnc3c2c(=O)n(C)c(=O)n3C)cc1 [HC-030031], the “effect on mechanically evoked action potential firing in C-fibers” value [21] is given as “reduced mechanically evoked action potential firing”.

For NCC1(CC(=O)O)CCCCC1 [gabapentin, reference compound], the “effect on SNL-induced mechanical allodynia” value [8] was “significantly reversed” and the “effect on total distance traveled vs vehicle” value [13] was “not significantly reduced”.

In the case of COc1ccc2cc([C@H](C)C(=O)O)ccc2c1 [naproxen, reference compound], the rearing time ([10]; naproxen 3 mg/kg p.o.) is reported as 418 ± 49 cm and the “effect on CFA-induced reduction in rearing” value [10] is reported as “significant inhibition”.

From paper PMC5131813 (Molecular Pain, 2016)
